Bioassay records: PubChem, several laboratories
In the library only some 2% were active in any assay of this set; here they are far more common.
HKDC1 inh = HKDC1 hexokinase inhibitors, primary screen, biochemical, fluorescence, uHTS | Q2TB90 | recombinant HKDC1, G6PDH/diaphorase resazurin coupled fluorescence | inhibition, % at 20 µM | 340,000 tested, 0.16% active | AID 493160, 2011;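 active = inhibition above about 35% when tested at 20 µM, limit read from the data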;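 also: plate controls were DMSO wells with enzyme for no effect and DMSO wells lacking enzyme for full effect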
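Incubation: 90 min at room temperature in dark / Material: recombinant HKDC1 (HK5) hexokinase enzyme, produced in-house / Quantity: enzyme 5 µg/mL final / Compound: one dose of 20 µM, 1% DMSO / Reagent: glucose and ATP substrates / Buffer or medium: Tris pH 8.0 buffer with MgCl2, Tween-20, BSA, BME / Technique: resorufin fluorescence at 613 nm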
MIN6 prolif = inducers of MIN6 beta-cell proliferation, primary screen, ATP luminescence, uHTS; MIN6 cells proliferation, ATPlite luminescence, 48 h; cells starved in 0.2% serum; 100% = growth in 10% serum; proliferation, % at 10 µM; 330,000 tested, 0.29% active; AID 2380, 2010;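 active = compounds whose signal lies at least 3.5 SD above the mean of all wells on their plate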;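 also: 0% = DMSO-treated cells in low-serum medium and 100% = 10% serum control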
IMP-1 inhibitor = IMP-1 metallo-beta-lactamase inhibitors, primary screen, biochemical, epi-absorbance readout, Pseudomonas aeruginosa enzyme | metallo-beta-lactamase IMP-1 (Pseudomonas aeruginosa) | AID 1556, 2009 | inhibition, % at 5.6 µM | purified IMP-1, nitrocefin hydrolysis, epi-absorbance fluorescence | 290,000 tested, 0.45% active;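 active = inhibition above the mean plus 3 SD of all compounds in the same screening run, cut at about 4.5% in these data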;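 also: 0% = IMP-1 with DMSO and 100% = DMSO wells lacking enzyme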
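System: purified recombinant IMP-1 beta-lactamase. Medium: Zinc- and detergent-supplemented HEPES buffer, pH 7.1. Compound: one 5.6 µM dose […]. Schedule: 15 min preincubation plus 25 min reaction at 25 °C. Technique: Epi-absorbance fluorescence, 480 nm excitation, 530 nm emission.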
ATG4B inhibitor = ATG4B protease inhibitors, primary screen, biochemical, fluorescence, uHTS | inhibition, % at 8.33 µM | ATG4B cleavage of LC3-PLA2, NBD-HPC fluorescence, 1 h | Cysteine protease ATG4B (Homo sapiens), Q9Y4P1 | 340,000 tested, 0.51% active; in the data active = inhibition above about 40%
Target sequence (Q9Y4P1 whole entry, looked up): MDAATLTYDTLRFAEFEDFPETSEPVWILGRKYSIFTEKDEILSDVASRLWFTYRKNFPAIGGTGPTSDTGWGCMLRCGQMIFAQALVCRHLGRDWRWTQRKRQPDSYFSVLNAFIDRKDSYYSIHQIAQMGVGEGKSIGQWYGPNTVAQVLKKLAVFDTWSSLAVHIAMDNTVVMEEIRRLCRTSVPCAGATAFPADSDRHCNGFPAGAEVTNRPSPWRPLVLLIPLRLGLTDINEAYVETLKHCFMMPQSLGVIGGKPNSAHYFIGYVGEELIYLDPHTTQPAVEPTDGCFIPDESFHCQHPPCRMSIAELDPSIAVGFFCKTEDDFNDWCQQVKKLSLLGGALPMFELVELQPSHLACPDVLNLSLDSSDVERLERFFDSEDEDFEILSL
VIM-2 inh = VIM-2 metallo-beta-lactamase inhibitors, primary screen, biochemical, epi-absorbance readout, Pseudomonas aeruginosa enzyme | purified VIM-2, nitrocefin hydrolysis, epi-absorbance fluorescence | 290,000 tested, 0.89% active | inhibition, % at 5.6 µM;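 active = inhibition above the mean of all tested compounds plus 3 SD, cutoff set per screening run, cut at about 7.5% in these data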;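 also: red hydrolysis product quenches plate fluorescence so inhibitors raise well fluorescence; 0% = enzyme with DMSO and 100% = DMSO without enzyme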
PvdQ inh = P. aeruginosa PvdQ acylase inhibitors, primary screen, biochemical, fluorescence, plate reader and imaging, single point; 340,000 tested, 0.063% active; inhibition, % at 10 µM; PvdQ acylase [Pseudomonas aeruginosa LESB58]; purified PvdQ acylase; in the data active = inhibition above about 30%, passing the limit was not always enough;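 also: 0% = vehicle neutral wells and 100% = reference inhibitor wells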
An asterisk follows results filed as active; . = no result shown.

SMILES	HKDC1 inh	MIN6 prolif	IMP-1 inhibitor	ATG4B inhibitor	VIM-2 inh	PvdQ inh
CC(C)CSc1nnc2c3ccccc3n(C)c2n1	0	0	-2	-4	7	-11
O=C(CCS(=O)(=O)c1ccc(Br)cc1)NCCc1ccccc1	4	4	2	-8	0	-8
CC[C@]12c3[nH]c4ccccc4c3CCN1C(=O)C(CC(=O)NCCCN(C)C)C[C@@H]2C(=O)N1CCN(C(=O)c2ccco2)CC1 (stereo partly drawn)	-4	0	.	9	.	-10
O=C(CCCn1cnc([N+](=O)[O-])n1)Nc1cccc2ccccc12	6	-3	37*	-6	1	-5
Cc1cc(=O)oc2cc(NC(=O)c3ccc(OC(F)F)cc3)ccc12	8	-1	8.7*	6	1	-14
CCOC1=CC(=O)OC(c2ccccc2)C1 (stereo not drawn)	-8	.	.	-6	.	81*
COc1cccc(/C=N/N(C)C2=NS(=O)(=O)c3ccccc32)c1O	6	4	-2	-11	9.5*	-11
Cc1ccc(C)c2nc3sc(C(=O)O)cc3cc12	-3	3	-4	-2	9.6*	-8
Cc1ccc(-c2n[nH]c(=S)n2C)cc1	-3	.	0	-2	6	-8
Cn1cc(C(=O)C(F)(F)F)c2ccccc21	-7	-2	5.8*	-2	2	-14
COc1ccc(-c2cc(-c3ccccc3)nc(SC(C)C(=O)O)c2C#N)cc1 (stereo not drawn)	0	-4	-1	24	3	-8
CCCCC12CN3CC(C)(CN(C1)C31C(=O)N(C)c3ccc(C)cc31)C2=O (stereo not drawn)	-12	-2	-1	-11	0	1
O=C1NC(=O)/C(=C\c2ccc(O)cc2O)S1	4	-3	6.0*	-4	2	-9
O=C(O)C1=C[C@H](c2csc3ccccc23)C[C@H](OCCCCO)O1	0	-2	3	11	9.5*	-7
O=[N+]([O-])c1ccccc1/C=C/C=N/n1c(-c2ccco2)n[nH]c1=S	10	2	-2	-4	9.8*	4
COCC(C)NC(=O)c1nn(Cc2ccccc2)c(=O)c2ccccc12 (stereo not drawn)	-1	8	2	-8	-3	-10
Cn1c(=O)c2sccc2n(Cc2cccc(Br)c2)c1=O	3	-1	-2	1	1	12
CCCC(=O)N1CCN(c2ccc(NC(=O)c3sc4ccccc4c3Cl)cc2)CC1	-3	-1	-2	-15	-4	-9
CC(C)C1Nc2ccc(S(N)(=O)=O)cc2C2C=CCC21 (stereo not drawn)	4	0	-3	-11	-3	-9
Cc1ccc(NC(=O)CSc2nc3ccccc3c(=O)n2CCCC(=O)N2CCCC2)cc1	0	-2	10*	-10	1	-11
CCCN1C2=C(C(=O)CC(C)(C)C2)C(c2ccc(F)cc2)C2=C1c1ccccc1C2=O (stereo not drawn)	0	-4	-3	17	-1	-7
CCCc1cc(=O)oc2cc(C)cc(OCC(=O)NCc3ccccn3)c12	-5	0	-1	-15	-2	-8
Cc1c(-c2cccc(Cl)c2)nc2ccccc2c1C(=O)OCC(=O)Nc1ccc2c(c1)OCO2	-5	-5	-4	10	-1	-2
CCSc1nnc2c3cc(CC)ccc3n(C)c2n1	-4	-1	-3	5	8.2*	8
CCOC(=O)c1c(CN(C)C)n(-c2ccc(C)cc2)c2cc(Br)c(O)cc12	14	-3	-3	-10	8.4*	1
SMILES	HKDC1 inh	MIN6 prolif	IMP-1 inhibitor	ATG4B inhibitor	VIM-2 inh	PvdQ inh
NC(=O)c1ccc(-n2nnnc2SCC(=O)c2ccc(O)c(O)c2)cc1	-7	-2	0	24	11*	11
O=[N+]([O-])c1ccc2c(c1)Cc1cc(F)ccc1-2	-7	.	.	3	.	87*
CCC(=O)N/C(N)=N/c1nc(C)c2cc(C)c(C)cc2n1	-4	-6	-1	-4	10*	.
CNC[C@@H](C)NC[C@@H](Cc1ccccc1)NCCc1ccccc1	-7	-9	0	4	12*	-8
COC(=O)c1cc(-c2cccc(OC)c2)on1	-4	-3	-1	-9	0	47*
Cc1ccnc(NC(=O)CCC(=O)N(CC(=O)NC2CCCCC2)CC2CCCO2)c1 (stereo not drawn)	2	-1	-3	-3	-2	-15
